The text below walks through data of ChEMBL document CHEMBL1153644, “Synthesis and analgesic and anti-inflammatory activities 6-substituted-3(2H)-pyridazinone-2-acetyl-2-(p-substituted/nonsubstituted benzal)hydrazone derivatives” (Eur J Med Chem, 2009).

The subject of data set [1] is Mus musculus. Kind of data set: Gastrointestinal toxicity in Swiss albino mouse assessed as ulcerogenic effect at 100 mg/kg, po. The data set is classed as organism-based. Set-up: dose 100 mg/kg, route oral. As to conditions: in vivo. Put shortly: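 Male Swiss albino mice (20–25 g), food withdrawn one day before with water allowed, at least six per group. Dosed orally as a suspension in distilled water with 0.5% CMC; controls got vehicle. Taken from the p-benzoquinone writhing test (i.p. 2.5% PBQ 60 min post-dose), then killed under deep ether anesthesia. Stomachs were opened along the great curvature and checked under a dissecting microscope for lesions or bleeding; scored as ulcerated/total animals.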

The subject of data set [2] is Mus musculus. Kind of data set: Analgesic activity in Swiss albino mouse assessed as inhibition of para-benzoquinone-induced abdominal writhing response at 100 mg/kg, po administered 60 mins prior to para-benzoquinone challenge measured after 15 mins. Set-up: scale not given: the % may be the effect or the level left. The data set is classed as functional, Abdomen. A digest of the protocol: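 Male Swiss albino mice (20–25 g) were fasted overnight with water allowed, at least 6 per group. Oral dosing used a 0.5% CMC suspension, and vehicle was given to controls. Then 0.1 ml/10 g of 2.5% (v/v) p-benzoquinone was injected i.p. Writhings were counted for 15 min, starting 5 min after injection. Inhibition is expressed as % of control, mean ± SEM, ANOVA/Student–Newman–Keuls.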
(In general: In writhing tests, fewer writhes than in controls are read as antinociception.)

Data set [3] concerns Mus musculus. Nature of the data set: Antiinflammatory activity in Swiss albino mouse assessed as inhibition of carrageenan-induced paw edema at 10 mg/kg, po administered before 60 mins of carrageenan-challenge measured after 90 mins. It counts as functional. Put shortly:
(§1)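 Fasted male Swiss albino mice (20–25 g), n≥6, were dosed orally in 0.5% CMC suspension, with vehicle for controls. Carrageenan (0.5 mg/25 μl in saline) was injected subplantar into the right hind paw and saline into the left. The right–left footpad thickness difference was measured by dial caliper every 90 min over 6 h. Inhibition was calculated versus control, mean ± SEM.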
Background: The carrageenan paw model is a standard test of acute inflammation.

Data set [4] deals with Mus musculus. Nature of the data set: Antiinflammatory activity in Swiss albino mouse assessed as inhibition of carrageenan-induced paw edema at 10 mg/kg, po administered before 60 mins of carrageenan-challenge measured after 180 mins. It counts as functional. Put shortly:
as §1

The subject of data set [5] is Mus musculus. Kind of data set: Antiinflammatory activity in Swiss albino mouse assessed as inhibition of carrageenan-induced paw edema at 10 mg/kg, po administered before 60 mins of carrageenan-challenge measured after 270 mins. The data set is classed as functional. Put shortly:
as §1

For data set [6], the system named is Mus musculus. Nature of the data set: Antiinflammatory activity in Swiss albino mouse assessed as inhibition of carrageenan-induced paw edema at 10 mg/kg, po administered before 60 mins of carrageenan-challenge measured after 360 mins. It counts as functional. A digest of the protocol:
as §1

On to `CC(=O)Oc1ccccc1C(=O)O` [ASPIRIN], for which the figures for the Activity entry in the data set with Mus musculus [1] and with Mus musculus [2] were “Toxic” and 48.7%, respectively.

For the compound `COc1ccc2c(c1)c(CC(=O)O)c(C)n2C(=O)c1ccc(Cl)cc1` [INDOMETHACIN], the Activity result in the data set on Mus musculus [1] is “Toxic”. The inhibition in vivo (in general, the change of the read-out against control, counted positive when it falls) at 10 mg/kg in the data set with Mus musculus [3] stood at 34.4%; in the data set with Mus musculus [4], 32.8%; in the data set on Mus musculus [5] it was 37.4%; in the data set on Mus musculus [6] it was 40.4%.

In the case of `Cc1ccc(/C=N/NC(=O)Cn2nc(N3CCN(c4ccc(Cl)cc4)CC3)ccc2=O)cc1`, the Activity entry in the data set on Mus musculus [1] is “Non-toxic”.

Regarding `Cc1ccc(/C=N/NC(=O)Cn2nc(N3CCN(c4cccc(Cl)c4)CC3)ccc2=O)cc1`, the Activity entry in the data set on Mus musculus [1] is “Non-toxic”.

For `COc1ccc(/C=N/NC(=O)Cn2nc(N3CCN(c4cccc(Cl)c4)CC3)ccc2=O)cc1`, in the data set on Mus musculus [1], the Activity result is on record as “Non-toxic”.

In the case of `Cc1ccc(/C=N/NC(=O)Cn2nc(N3CCN(c4ccccn4)CC3)ccc2=O)cc1`, in the data set on Mus musculus [1], the Activity result was “Non-toxic”.

`COc1ccc(/C=N/NC(=O)Cn2nc(N3CCN(c4ccccn4)CC3)ccc2=O)cc1`: the Activity entry in the data set with Mus musculus [1] is “Non-toxic”.

In the case of `COc1ccc(/C=N/NC(=O)Cn2nc(N3CCN(c4ccc(Cl)cc4)CC3)ccc2=O)cc1`, in the data set on Mus musculus [1], the Activity result is “Non-toxic”.
